High-throughput results from PubChem.
This is one part of a sample in which hits are shown more often than they occur.
Ec RNAP inh: E. coli RNAP inhibitors, biochemical; DNA-directed RNA polymerase subunit beta (Escherichia coli (strain K12)), P0A8V2; E. coli RNA polymerase, fluorescence transcription assay; inhibition, %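 (tested at 10 µM)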; actives 0.2% (n = 62,000); in the data active means inhibition above about 20%
AP ELISA ortho: alternative complement pathway inhibitors, primary screen, biochemical, ELISA, human serum, orthogonally pooled compounds. LPS-coated ELISA, C3 deposition; tested in compound mixtures. AID 1235, 2008. inhibition, % at 5 µM. actives 0.08% (n = 62,000);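 active means inhibition above 30% in each of the two pooled mixtures holding the compound, so the lower value exceeds 30%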
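Test system: human serum complement alternative pathway, C3 deposition onto LPS / Medium: Mg2+-EGTA GVB++ buffer containing human serum at 1:15 dilution / Probe or stimulus: Plate-bound LPS / Times: 1 h at 37 °C / Signal: ELISA with HRP anti-human C3 antibody, TMB substrate, absorbance 450 nm / Measure: percent inhibition / Repeats: two pool placements per compound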
D1 allo mod: D1 CRE-luciferase signal change, two-sided – cell-based, HEK293 D1, dopamine EC30, D1 allosteric modulator project, primary screen; D(1A) dopamine receptor (Homo sapiens), P21728; dopamine EC30 potentiation; actives deviate in either direction; B-score at 10 µM; actives 5.9% (n = 58,000);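 active means luminescence count or its row- and column-corrected plate score outside the 99.7% band of the plate's sample wells, on either side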
DAT uptake mod: changed hDAT dopamine uptake under cocaine IC80, either direction, primary screen, cocaine antagonist project, cell-based, LLC-PK1 hDAT, [14C]-dopamine uptake, MLSMR; Sodium-dependent dopamine transporter (Homo sapiens), Q01959; LLC-PK1 hDAT cells, [14C]-dopamine uptake with cocaine IC80; actives deviate in either direction; B-score at 10 µM; actives 1.3% (n = 110,000); AID 449768, 2010;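 active means Z score or B-score, a plate-position-corrected score, falls beyond the plate's 99.7% confidence bounds, in either direction; inactive means both scores lie inside the 99.7% bounds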
HEK293 NFkB inh: inhibitors of PMA/ionomycin-induced NF-kB reporter, primary screen, antigen receptor NF-kB inhibitor project, cell-based, HEK-293 luciferase reporter, luminescence. HEK-293 NF-kB luciferase reporter. inhibition, % at 3 µM. actives 0.21% (n = 62,000). AID 465, 2006;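 active means inhibition above the mean of all tested compounds plus 3 SD, cut at about 40% in these data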
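Signal: luciferase luminescence; Material: HEK-293 cells with stable firefly luciferase reporter driven by four HIV NF-kB elements; Probe or stimulus: PMA with ionomycin; Replication: tested once; Times: 1 h compound pretreatment, then 16 h stimulation at 37 °C, 5% CO2; Benchmarks: DMSO and 10 µM reference inhibitor; Evaluation: per-plate % inhibition versus controls.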
D1 PAM confirm: D1 receptor positive allosteric modulators, retest, confirmation, cell-based, HEK293 D1, CRE-luciferase, duplicate; shares compounds with D1 allo mod; dopamine EC30 potentiation; stronger effect = higher value; luminescence at 10 µM; actives 88% (n = 2,200); AID 642, 2007;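 active means luminescence in either of two replicates above the same-plate mean plus 3 SD of the low-dose dopamine control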
D1 ag no DA: D1 receptor agonism without dopamine, confirmation, mechanism study for D1 allosteric modulator project, cell-based, HEK293 D1, CRE-luciferase, secondary assay 1; shares compounds with D1 allo mod; luminescence, no dopamine; stronger effect = higher value; luminescence at 10 µM; actives 0.8% (n = 1,900); in the data active means luminescence above about 3900
Isoprot counter: isoproterenol response counter-screen activity for D1 modulators; actives 63% (n = 2,200); AID 647; calls only at 10 µM; HEK293 D1 CRE-luciferase, isoproterenol EC30 counter-screen; shares compounds with D1 allo mod;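 active means luminescence in either replicate above plate mean of wells with a partly effective reference agonist dose plus 3 SD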;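 further: isoproterenol raises cAMP through native beta-adrenoceptor Gs so signal bypasses D1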
A number is an active result; 0 = inactive; - = no result given; + = active, no number.

SMILES	Ec RNAP inh	AP ELISA ortho	D1 allo mod	DAT uptake mod	HEK293 NFkB inh	D1 PAM confirm	D1 ag no DA	Isoprot counter
COC(=O)CC(=O)c1ccc2c(c1)OCO2	-	-	-	0	-	-	-	-
CC(=NC(C)c1ccccc1)c1c(O)[nH]c(=O)[nH]c1=O (centres undefined)	-	-	-	0	-	-	-	-
O=C(Cc1ccccc1)Oc1ccccc1N1C(=O)CCC1=O	0	0	0	0	0	-	-	-
CC(C)[N+](C)(CCC(C(N)=O)(c1ccccc1)c1ccccc1)C(C)C	-	-	-	0	-	-	-	-
CC(=O)c1cccc(NC2=NCC(C)S2)c1 (centres undefined)	0	0	5.6	0	0	8688	0	+
CCN1CCN(c2nc3ccccc3s2)CC1	-	-	-	0	-	-	-	-
COC(=O)c1c(C)[nH]c(C(=O)C(Cc2ccccc2)N(C)C)c1C (centres undefined)	0	0	9.7	0	0	0	0	0
CC(C)[C@H]1C(=O)N2CCC[C@H]2[C@]2(O)O[C@](NC(=O)[C@@H]3C=C4c5cccc6[nH]cc(c56)C[C@H]4N(C)C3)(C(C)C)C(=O)N12	0	0	37	0	-	25260	20144	+
CC1(C)CN=C(Nc2nc3ccccc3s2)S1	0	0	2.9	0	0	8344	0	0
CC(=O)O[C@@H]1[C@H]2CC[C@@H]3[C@]1(C[C@@H](OC(C)=O)[C@@]1(O)C([C@@H]4O[C@@H]4C1(C)C)[C@]3(C)O)C[C@@]2(C)O (some centres undefined)	-	-	-	0	-	-	-	-
CC(C)[C@@]1(NC(=O)[C@@H]2C[C@@H]3c4cccc5[nH]cc(c45)C[C@H]3N(C)C2)O[C@@]2(O)[C@@H]3CCCN3C(=O)[C@H](Cc3ccccc3)N2C1=O	0	0	36	3.6	-	27264	22332	+
C[C@H]1OC[C@@H](C[N+](C)(C)C)O1	0	0	5.7	0	-	10372	-	0
Fc1ccc(NC2=NCCS2)cc1Cl	0	0	4.1	0	0	11272	0	0
CCCCn1c(O)c(C(C)=NC(C)c2ccccc2)c(=O)[nH]c1=O (centres undefined)	0	0	9.7	0	0	17520	0	+
Cc1ccc(-c2cc(C(F)F)n3ncc(C(=O)N4CCC5(CC4)OCCO5)c3n2)cc1	-	-	-	0	-	-	-	-
O=C1CN=C(c2ccccc2)c2oc3ccc(Br)cc3c2N1	-	-	7.4	0	0	15276	-	+
CSC(=Nc1ccccc1)c1c(O)n(C)c(=O)n(C)c1=O	0	0	0	0	0	-	-	-
CCC(=NCc1cccnc1)c1c(O)n(Cc2ccccc2)c(=O)[nH]c1=O	0	0	4.8	0	0	11204	0	+
CC(=NCc1cccnc1)c1c(O)n(Cc2ccccc2)c(=O)[nH]c1=O	0	0	0	0	0	-	-	-
CC(=O)c1c(O)n(C)c(=S)n(-c2ccccc2)c1=O	0	0	3.1	0	0	10036	0	0
CCCCCCOc1ccc(CN2CCN(CC)CC2)cc1	-	-	-	0	-	-	-	-
COc1ccc(-n2c(O)c(C(C)=NCCCn3ccnc3)c(=O)[nH]c2=O)cc1	-	-	-	0	-	-	-	-
Cc1ccccc1OCCN=Cc1c(O)n(C)c(=O)n(C)c1=O	-	-	-	0	-	-	-	-
CC(C)[C@@]1(NC(=O)[C@@H]2C=C3c4cccc5[nH]cc(c45)C[C@H]3N(C)C2)O[C@@]2(O)[C@@H]3CCCN3C(=O)[C@H](Cc3ccccc3)N2C1=O	0	0	34	-	-	18320	19392	+
CCC(=NCCC1=CCCCC1)c1c(O)[nH]c(=O)[nH]c1=O	0	0	5.4	0	0	16104	0	+
SMILES	Ec RNAP inh	AP ELISA ortho	D1 allo mod	DAT uptake mod	HEK293 NFkB inh	D1 PAM confirm	D1 ag no DA	Isoprot counter
O=C(CCN1C(=O)COc2ccccc21)N1CCC2(CC1)OCCO2	0	0	3.8	0	0	0	-	0
CN1C(=O)c2ccccc2Sc2ccc(C(=O)N3CCC4(CC3)OCCO4)cc21	0	0	9.6	-	0	0	-	0
CCCCn1c(=O)c(C(=O)Nc2cnccn2)c(O)c2ccccc21	0	0	6.8	0	0	8352	0	0
COc1ccc(/C=C2/C(=O)NC(=O)N(C3CCCCC3)C2=O)cc1CSc1ccccn1	-	-	-	0	-	-	-	-
CN1CC2=CC(O)CC3Oc4c(O)ccc(c4[C@]23C)C1 (some centres undefined)	-	-	-	0	-	-	-	-
O=C1CN=C(c2ccc(Br)cc2)c2oc3ccccc3c2N1	-	-	-	0	-	-	-	-
COc1ccccc1NC1=NCCS1	-	-	-	0	-	-	-	-
O=C(C1CCC(=O)N1Cc1ccccc1Cl)N1CCC2(CC1)OCCO2 (centres undefined)	-	-	-	0	-	-	-	-
CCC(=NC1CC1)c1c(O)n(C2CCCCC2)c(=O)[nH]c1=O	0	0	17	0	0	12336	0	+
